This is an account of results in ChEMBL document CHEMBL2169875, “Designing allosteric regulators of thrombin. Monosulfated benzofuran dimers selectively interact with Arg173 of exosite 2 to induce inhibition” (J Med Chem, 2012).

Calls of active or inactive are those of the source. The rule behind the calls is not given here.

Data set [1] can be described thus: Inhibition of wild type human plasma alpha-thrombin assessed as spectrozyme TH hydrolysis after 10 mins in absence of exosite 1 ligand HirP. The gist of the method: (§1)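 Buffer was 20 mM Tris-HCl pH 7.4, 100 mM NaCl, 2.5 mM CaCl2, 0.1% PEG 8000. After 10 min, Spectrozyme TH was added and A405 read. Apparent IC50 and efficacy came from a logistic fit with all parameters floating.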

The species named for data set [2] is Homo sapiens. As to the kind of experiment: Binding affinity to human antithrombin by spectrofluorometric analysis.
In data set [3] the target is T1, Prothrombin (Homo sapiens, UniProt P00734). The experiment in a line: Inhibition of recombinant wild type thrombin expressed in BHK cells assessed as spectrozyme TH hydrolysis at 0.25 to 12.5 mM after 10 mins. It is filed as cell-based.
Data set [4] is described as follows: Inhibition of wild type human plasma alpha-thrombin assessed as spectrozyme TH hydrolysis after 10 mins in presence of 6.5 uM exosite 2 ligand FibP. The class given is cell-free. The gist of the method:
as §1

Data set [5] is described as follows: Inhibition of recombinant thrombin Lys169Ala mutant expressed in BHK cells assessed as spectrozyme TH hydrolysis after 10 mins. It is filed as cell-based. Put shortly:
(§2)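 Recombinant thrombins (wild type or Ala mutants) made as prothrombin-1 in BHK cells, purified by HPC4 immunoaffinity, activated, and active-site titrated. About 5 nM enzyme was incubated 10 min at 25 °C with inhibitor in 20 mM Tris-HCl pH 7.4, 100 mM NaCl, 2.5 mM CaCl2, 0.1% PEG 8000. Spectrozyme TH was then added, and the initial A405 rate was read. The dose-response of fractional residual activity was fitted to a logistic equation for IC50, Hill slope and efficacy.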

The nature of data set [6]: Inhibition of recombinant thrombin Arg175Ala mutant expressed in BHK cells assessed as spectrozyme TH hydrolysis after 10 mins. The class given is cell-based. Put shortly: as §2
Data set [7] concerns the target T1, Prothrombin. As to the kind of experiment: Inhibition of recombinant wild type thrombin expressed in BHK cells assessed as spectrozyme TH hydrolysis after 10 mins. The class given is cell-based. Put shortly:
as §2

The nature of data set [8]: Inhibition of recombinant thrombin Arg93,97,101Ala mutant expressed in BHK cells assessed as spectrozyme TH hydrolysis after 10 mins. The class given is cell-based. Put shortly:
as §2

The subject of a further data set is BHK. The experiment in a line: Inhibition of recombinant thrombin Arg93,97,101Ala mutant expressed in BHK cells assessed as spectrozyme TH hydrolysis at 0.25 to 12.5 mM after 10 mins. It is filed as cell-based.
The next data set relates to A549. As to the kind of experiment: Cytotoxicity against human A549 cells assessed as cell viability up to 420 uM after 120 hrs by MTT assay. To be noted: a549, 120 h. It is filed as cell-based. The gist of the method:
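A549 cells in DMEM with 10% heat-inactivated FBS were kept at 37 °C, 5% CO2. Cells were seeded at 30,000 per well for 4 h, then exposed to medium or varying compound concentrations (aqueous stock) for 120 h at 37 °C. MTT was added for 10 h, followed by SDS/DMF lysis for 10 h. Three experiments were run, analysed by one-way ANOVA with Dunnett's test.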
Background: Formazan colour is commonly taken as a measure of viable cells.

Data set [9] is described as follows: Partial competitive inhibition of wild type human plasma alpha-thrombin assessed as spectrozyme TH hydrolysis after 10 mins in presence of 48 uM exosite 2 ligand UFH. The class given is cell-free. Put shortly:
as §1

Data set [10] can be described thus: Inhibition of wild type human plasma alpha-thrombin assessed as spectrozyme TH hydrolysis after 10 mins in absence of exosite 2 ligand FibP. The gist of the method:
as §1

The nature of data set [11]: Inhibition of wild type human plasma alpha-thrombin assessed as spectrozyme TH hydrolysis after 10 mins in presence of 10 uM exosite 2 ligand H8. It is filed as cell-free. Put shortly: as §1
Data set [12] can be described thus: Inhibition of wild type human plasma alpha-thrombin assessed as spectrozyme TH hydrolysis after 10 mins in absence of exosite 2 ligand H8. The gist of the method:
as §1

The target of the next data set is Coagulation factor X (Homo sapiens, UniProt P00742). The experiment in a line: Inhibition of human plasma F10a assessed as spectrozyme TH hydrolysis after 10 mins. The gist of the method: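 Chromogenic assay of human plasma factor Xa (4 nM final) at 25 °C in 20 mM Tris-HCl pH 7.4, 100 mM NaCl, 2.5 mM CaCl2, 0.1% PEG 8000. Inhibitor dilutions (from 0.25–12.5 mM stocks) incubated with enzyme 10 min, then 1 mM Spectrozyme TH stock added. Initial rate at 405 nm gave fractional residual activity. Fitting the logistic equation yielded apparent IC50, Hill slope and efficacy ΔY.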

Data set [13] can be described thus: Inhibition of wild type human plasma alpha-thrombin assessed as spectrozyme TH hydrolysis after 10 mins by spectrophotometric analysis in absence of exosite 2 ligand UFH. Put shortly:
as §1

Data set [14] in a line: Inhibition of recombinant thrombin Lys235Ala mutant expressed in BHK cells assessed as spectrozyme TH hydrolysis after 10 mins. The class given is cell-based. The gist of the method: as §2
The species entered for data set [15] is Homo sapiens. As to the kind of experiment: Inhibition of wild type human plasma alpha-thrombin assessed as spectrozyme TH hydrolysis after 10 mins in presence of exosite 1 ligand HirP. The class given is cell-free. The gist of the method: as §1

Chain of Coagulation factor X (P00742 41-179 limits assumed): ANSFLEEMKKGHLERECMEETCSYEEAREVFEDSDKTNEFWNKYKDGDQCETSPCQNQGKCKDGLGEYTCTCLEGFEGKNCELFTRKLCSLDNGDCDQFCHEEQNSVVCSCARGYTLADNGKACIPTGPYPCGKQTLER
Chain of Coagulation factor X (P00742 235-488 limits assumed): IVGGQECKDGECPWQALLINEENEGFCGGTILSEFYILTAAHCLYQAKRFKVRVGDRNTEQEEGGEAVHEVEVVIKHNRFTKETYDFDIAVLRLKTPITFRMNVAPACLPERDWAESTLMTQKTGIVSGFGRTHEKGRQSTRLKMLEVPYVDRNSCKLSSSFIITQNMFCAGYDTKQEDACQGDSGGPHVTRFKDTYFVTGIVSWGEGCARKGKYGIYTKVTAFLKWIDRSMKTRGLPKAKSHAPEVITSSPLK

As for `COc1cc2oc(C)c(C(=O)O)c2cc1OCc1oc2cc(OC)c(OS(=O)(=O)O)cc2c1C(=O)O`, the IC50 in [1] was above 500 µM.
Still for that read-out and setting: with `COC(=O)c1c(C)oc2cc(OC)c(OCc3oc4cc(OC)c(OS(=O)(=O)O)cc4c3C(=O)OC)cc12` the figure was 31.9 µM.
Turning to `CO[C@H]1O[C@H](COS(=O)(=O)O)[C@@H](O[C@@H]2O[C@@H](C(=O)O)[C@@H](O[C@H]3O[C@H](COS(=O)(=O)O)[C@@H](O[C@@H]4O[C@H](C(=O)O)[C@@H](O[C@H]5O[C@H](COS(=O)(=O)O)[C@@H](O)[C@H](O)[C@H]5NS(=O)(=O)O)[C@H](O)[C@H]4O)[C@H](OS(=O)(=O)O)[C@H]3NS(=O)(=O)O)[C@H](O)[C@H]2OS(=O)(=O)O)[C@H](O)[C@H]1NS(=O)(=O)O`, the Activity in the data set listed under Homo sapiens [2] was determined as 50 nM.
With `CCOC(=O)c1c(C)oc2cc(OC(C)C)c(OCc3oc4cc(OC(C)C)c(OS(=O)(=O)O)cc4c3C(=O)OCC)cc12`, the IC50 in [1] came to 1.3 µM.
Regarding `CCOC(=O)c1c(C)oc2cc(OC)c(OCc3oc4cc(OC)c(OS(=O)(=O)[O-])cc4c3C(=O)OCC)cc12.[Na+]`, the inhibition at Prothrombin [3] is 30%; in the data set on BHK, 70%. Further, the IC50 amounted to 118 µM in data set [4]; 4.9 µM in data set [5]; 4.9 µM in data set [6]; 5.5 µM on Prothrombin [7]; 5 µM in data set [8]; 36.1 µM in data set [9]. Besides, the IC50 is 7.9 µM in [10]; 3.7 µM in data set [11]; 2.7 µM in data set [12]; above 300 µM at Coagulation factor X; 8.8 µM in data set [13]; 4.9 µM in data set [14]. The IC50 in [1] was determined as 6.2 µM. Further, the Activity result in the data set on A549 is listed as “Non-toxic”. In the data set filed under Homo sapiens [15], the inhibition entry is “Active”.
In the case of `CCOC(=O)c1c(C)oc2cc(OCC)c(OCc3oc4cc(OCC)c(OS(=O)(=O)O)cc4c3C(=O)OCC)cc12`, the IC50 in [1] was found to be 4.5 µM.
Turning to `COCCOC(=O)c1c(C)oc2cc(OC)c(OCc3oc4cc(OC)c(OS(=O)(=O)O)cc4c3C(=O)OCCOC)cc12`, the IC50 in data set [1] turned out to be 16.9 µM.

By IC50 is commonly meant the midpoint of a concentration-inhibition curve. Broadly, the inhibition is the change of the read-out against control, counted positive when it falls.
